One data set has as its target AKT1 (PKB alpha) (Homo sapiens, UniProt P31749). The data set is described as follows: AKT1 in vitro kinase assay. The format is biochemical. In a few lines: (§1)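 Z′-LYTE assay. Enzyme per 10 μL reaction: AKT1 0.34–7.65 ng, AKT2 1–40 ng, or AKT3 0.56–8.3 ng. Reaction contained 2 μM Ser/Thr 06 peptide, ATP at Km, 50 mM HEPES pH 7.5, 0.01% BRIJ-35, 10 mM MgCl2 and 1 mM EGTA. After 1 h, Development Reagent A (1:2048) protease cleaved non-phosphorylated peptide. Read-out was the coumarin 445 nm/fluorescein 520 nm emission ratio; curves were fitted.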

The next data set deals with T1, CHUK (IKK alpha) (Homo sapiens, UniProt O15111).
T1 sequence (O15111 1-745): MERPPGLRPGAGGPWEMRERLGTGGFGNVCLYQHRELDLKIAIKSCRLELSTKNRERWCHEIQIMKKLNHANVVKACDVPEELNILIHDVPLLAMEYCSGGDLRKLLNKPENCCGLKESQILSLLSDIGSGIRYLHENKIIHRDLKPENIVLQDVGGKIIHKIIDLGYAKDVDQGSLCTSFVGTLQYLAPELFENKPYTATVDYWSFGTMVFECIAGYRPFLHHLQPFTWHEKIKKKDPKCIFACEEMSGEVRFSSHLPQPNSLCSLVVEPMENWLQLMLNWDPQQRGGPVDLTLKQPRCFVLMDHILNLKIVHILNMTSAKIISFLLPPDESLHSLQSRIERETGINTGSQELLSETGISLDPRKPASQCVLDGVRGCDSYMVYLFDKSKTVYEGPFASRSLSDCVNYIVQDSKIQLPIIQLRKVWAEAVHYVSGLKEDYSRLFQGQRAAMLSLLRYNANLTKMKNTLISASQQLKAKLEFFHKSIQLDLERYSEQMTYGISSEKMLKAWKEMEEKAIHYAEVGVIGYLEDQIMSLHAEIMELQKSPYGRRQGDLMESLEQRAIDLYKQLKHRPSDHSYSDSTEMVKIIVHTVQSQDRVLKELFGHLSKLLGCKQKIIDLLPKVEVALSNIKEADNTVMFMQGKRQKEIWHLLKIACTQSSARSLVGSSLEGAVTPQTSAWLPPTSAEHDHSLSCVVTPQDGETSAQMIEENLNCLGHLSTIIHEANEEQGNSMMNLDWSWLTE
The data set is described as follows: IKKα. In kind it is biochemical. The conditions noted are these: for IKKα in vitro kinase inhibition (in words): stated for IKKs. In a few lines:
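ADAPTA ADP-detection format. Detection mix added EDTA (stop), europium-labelled anti-ADP antibody and Alexa Fluor 647 ADP tracer; ADP formation was taken from the emission ratio. Where noted, IC50 was predicted from % inhibition at 1 μM test compound, mean of two experiments.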

In another data set the target is T2, IKBKB (IKK beta) (Homo sapiens, UniProt O14920).
T2 sequence (O14920 1-756): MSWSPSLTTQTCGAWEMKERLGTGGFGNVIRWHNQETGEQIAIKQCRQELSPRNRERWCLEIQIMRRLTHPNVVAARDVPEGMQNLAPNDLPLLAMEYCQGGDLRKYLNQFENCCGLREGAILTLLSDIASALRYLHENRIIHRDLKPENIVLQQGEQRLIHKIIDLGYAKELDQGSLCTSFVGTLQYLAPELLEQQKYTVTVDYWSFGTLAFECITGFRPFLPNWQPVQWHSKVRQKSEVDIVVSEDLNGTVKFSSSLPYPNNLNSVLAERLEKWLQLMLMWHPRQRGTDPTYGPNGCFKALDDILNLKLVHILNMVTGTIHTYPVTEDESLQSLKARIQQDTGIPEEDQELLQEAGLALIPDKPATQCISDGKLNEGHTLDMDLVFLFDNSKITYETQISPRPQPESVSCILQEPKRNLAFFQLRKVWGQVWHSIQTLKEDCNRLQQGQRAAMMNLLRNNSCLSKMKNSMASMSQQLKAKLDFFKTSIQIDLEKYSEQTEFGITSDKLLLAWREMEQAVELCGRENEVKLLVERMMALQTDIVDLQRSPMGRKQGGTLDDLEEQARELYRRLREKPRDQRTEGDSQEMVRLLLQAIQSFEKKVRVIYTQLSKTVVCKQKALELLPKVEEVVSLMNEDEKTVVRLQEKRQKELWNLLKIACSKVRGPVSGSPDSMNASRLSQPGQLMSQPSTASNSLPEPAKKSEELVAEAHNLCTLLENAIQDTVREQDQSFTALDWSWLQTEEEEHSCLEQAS
The data set is described as follows: IKKβ. The conditions noted are these: for IKKβ in vitro kinase inhibition (in words): stated for IKKs. The format is biochemical. The method in brief:
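Z′-LYTE format. Development used Reagent B (1:64) protease; read-out was the coumarin 445 nm/fluorescein 520 nm emission ratio. Where noted, IC50 was predicted from % inhibition at 10 μM test compound, mean of two experiments.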

The target of the next data set is AKT3 (PKB gamma) (Homo sapiens, UniProt Q9Y243). In words: AKT3 in vitro kinase assay. In kind it is biochemical. The method in brief: as §1
Chain of AKT3 (PKB gamma) (Q9Y243 whole entry): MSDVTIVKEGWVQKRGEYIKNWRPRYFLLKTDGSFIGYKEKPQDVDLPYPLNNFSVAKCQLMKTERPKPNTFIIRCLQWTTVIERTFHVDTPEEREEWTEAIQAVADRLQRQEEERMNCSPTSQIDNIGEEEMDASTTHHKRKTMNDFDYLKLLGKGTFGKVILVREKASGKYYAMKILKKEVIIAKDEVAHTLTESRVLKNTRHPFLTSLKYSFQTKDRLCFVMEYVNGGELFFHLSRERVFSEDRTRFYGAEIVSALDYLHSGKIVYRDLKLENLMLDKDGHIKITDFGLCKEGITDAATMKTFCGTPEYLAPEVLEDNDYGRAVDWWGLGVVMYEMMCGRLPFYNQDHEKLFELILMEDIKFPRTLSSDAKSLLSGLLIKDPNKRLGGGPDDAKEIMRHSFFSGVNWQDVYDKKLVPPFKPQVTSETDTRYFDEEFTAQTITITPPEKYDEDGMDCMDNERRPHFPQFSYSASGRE
Another data set deals with AKT2 (PKB beta) (Homo sapiens, UniProt P31751). The data set is described as follows: AKT2 in vitro kinase assay. The format is biochemical. The method in brief: as §1
Chain of AKT2 (PKB beta) (P31751 whole entry): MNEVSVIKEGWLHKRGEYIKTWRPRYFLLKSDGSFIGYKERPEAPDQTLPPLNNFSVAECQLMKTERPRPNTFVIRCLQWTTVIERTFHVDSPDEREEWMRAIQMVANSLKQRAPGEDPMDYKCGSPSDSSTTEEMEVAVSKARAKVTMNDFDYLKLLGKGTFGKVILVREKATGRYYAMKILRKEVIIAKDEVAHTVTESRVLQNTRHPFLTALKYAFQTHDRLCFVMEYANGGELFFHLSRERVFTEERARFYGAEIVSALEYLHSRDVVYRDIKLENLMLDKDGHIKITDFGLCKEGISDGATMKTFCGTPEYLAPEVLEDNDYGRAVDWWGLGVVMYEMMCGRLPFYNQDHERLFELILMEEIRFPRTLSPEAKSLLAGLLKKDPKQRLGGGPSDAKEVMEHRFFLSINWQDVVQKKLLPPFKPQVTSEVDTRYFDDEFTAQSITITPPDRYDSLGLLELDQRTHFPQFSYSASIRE
A short description of data set [1]: in vitro plasma stability. The format is in vitro ADME.
The nature of data set [2]: in vitro microsomal stability. The format is in vitro ADME.

Chain of AKT1 (PKB alpha) (P31749 whole entry): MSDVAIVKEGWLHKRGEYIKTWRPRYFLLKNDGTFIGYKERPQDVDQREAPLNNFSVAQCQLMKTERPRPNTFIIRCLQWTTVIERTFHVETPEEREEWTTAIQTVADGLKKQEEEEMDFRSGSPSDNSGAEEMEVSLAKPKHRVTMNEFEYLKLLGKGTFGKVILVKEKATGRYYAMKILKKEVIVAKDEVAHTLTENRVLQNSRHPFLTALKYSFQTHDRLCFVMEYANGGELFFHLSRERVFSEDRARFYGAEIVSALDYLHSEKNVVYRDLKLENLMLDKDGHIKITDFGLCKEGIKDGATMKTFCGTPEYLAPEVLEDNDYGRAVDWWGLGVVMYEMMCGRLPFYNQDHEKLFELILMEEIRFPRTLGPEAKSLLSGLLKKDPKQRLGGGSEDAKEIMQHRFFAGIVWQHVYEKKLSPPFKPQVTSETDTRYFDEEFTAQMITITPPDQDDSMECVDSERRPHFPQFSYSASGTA

As usually defined, the IC50 is the midpoint of a concentration-inhibition curve. `COc1ccc(-c2c(C(=O)/C=C/c3nc4cc(F)c(F)cc4[nH]3)c(=O)[nH]c3ccc(Cl)cc23)cc1` [compound 52, (E)-6-chloro-3-(3-(5,6-difluoro-1H-benzo[d]imidazol-2-yl)acryloyl)-4-(4-methoxyphenyl)quinolin-2(1H)-one] returned an IC50 against AKT1 (PKB alpha) above 50 µM.
Regarding `O=C(/C=C/c1nc2cc(F)c(F)cc2[nH]1)c1c(-c2ccc(F)c(F)c2)c2cc(Cl)ccc2[nH]c1=O` [compound 55, (E)-6-chloro-3-(3-(5,6-difluoro-1H-benzo[d]imidazol-2-yl)acryloyl)-4-(3,4-difluorophenyl)quinolin-2(1H)-one], the IC50 on CHUK (IKK alpha) was 12.1 µM; at IKBKB (IKK beta) it was 17.8 µM; at AKT1 (PKB alpha), above 50 µM.
Taken in the same sequence, the figures for `O=C(/C=C/c1nc2cc(F)c(F)cc2[nH]1)c1c(-c2ccc(F)cc2)c2cc(Cl)ccc2[nH]c1=O` [compound 49, (E)-6-chloro-3-(3-(5,6-difluoro-1H-benzo[d]imidazol-2-yl)acryloyl)-4-(4-fluorophenyl)quinolin-2(1H)-one] were 7.12 µM, 15.4 µM and 30.4 µM.
In the case of `Cc1ccc2[nH]c(=O)c(C(=O)/C=C/c3nc4ccccc4[nH]3)c(-c3ccccc3)c2c1` [compound 45, (E)-3-(3-(1H-benzo[d]imidazol-2-yl)acryloyl)-6-methyl-4-phenylquinolin-2(1H)-one], the IC50 at AKT3 (PKB gamma) turned out to be 5.53 µM; on CHUK (IKK alpha) it was 29.1 µM; on IKBKB (IKK beta), 7.9 µM; at AKT1 (PKB alpha), 6.26 µM.
Take `O=C(/C=C/c1nc2cc(F)c(F)cc2[nH]1)c1c(-c2ccc(F)cc2)c2cc(F)ccc2[nH]c1=O` [compound 48, (E)-3-(3-(5,6-difluoro-1H-benzo[d]imidazol-2-yl)acryloyl)-6-fluoro-4-(4-fluorophenyl)quinolin-2(1H)-one]: the results for the half-inhibitory concentration (IC50) against CHUK (IKK alpha), against IKBKB (IKK beta) and against AKT1 (PKB alpha) were 13.1 µM, 16 µM and 15.9 µM, respectively.
For `O=C(NCc1nc2ccccc2[nH]1)c1c(-c2ccccc2)c2cc(Cl)ccc2[nH]c1=O` [compound 58, N-((1H-benzo[d]imidazol-2-yl)methyl)-6-chloro-2-oxo-4-phenyl-1,2-dihydroquinoline-3-carboxamide], the “IKKα in vitro kinase inhibition (in words)” value on CHUK (IKK alpha) was “completely inactive”. Besides, the “IKKβ in vitro kinase inhibition (in words)” value at IKBKB (IKK beta) is “completely inactive”. At AKT1 (PKB alpha), the “AKT1 in vitro inhibition (in words)” value was “completely inactive”.
In the case of `Cn1c(=O)c(C(=O)/C=C/c2nc3cc(F)ccc3[nH]2)c(-c2ccccc2)c2cc(Cl)ccc21` [compound 46, (E)-6-chloro-3-(3-(5-fluoro-1H-benzo[d]imidazol-2-yl)acryloyl)-1-methyl-4-phenylquinolin-2(1H)-one], the IC50 at AKT1 (PKB alpha) stood at 17.2 µM.
Same read-out and setting: with `CCOc1ccc(-c2c(C(=O)/C=C/c3nc4cc(F)c(F)cc4[nH]3)c(=O)[nH]c3ccc(Cl)cc23)cc1` [compound 53, (E)-6-chloro-3-(3-(5,6-difluoro-1H-benzo[d]imidazol-2-yl)acryloyl)-4-(4-ethoxyphenyl)quinolin-2(1H)-one] the figure was above 50 µM.
For the compound `O=C(/C=C/c1nc2ccccc2[nH]1)c1c(-c2ccccc2)c2cc(Br)ccc2[nH]c1=O` [compound 44, (E)-3-(3-(1H-benzo[d]imidazol-2-yl)acryloyl)-6-bromo-4-phenylquinolin-2(1H)-one], the IC50 stood at 8.85 µM on AKT3 (PKB gamma); 6.02 µM on CHUK (IKK alpha); 1.72 µM against AKT2 (PKB beta); 5.6 µM against IKBKB (IKK beta); 4.48 µM on AKT1 (PKB alpha).
As to `O=C(/C=C/c1nc2cc(F)c(F)cc2[nH]1)c1c(-c2ccc(F)c(F)c2)c2cc(F)ccc2[nH]c1=O` [compound 54, (E)-3-(3-(5,6-difluoro-1H-benzo[d]imidazol-2-yl)acryloyl)-4-(3,4-difluorophenyl)-6-fluoroquinolin-2(1H)-one], the IC50 against CHUK (IKK alpha) is 7.2 µM; against IKBKB (IKK beta) it was 16.4 µM; against AKT1 (PKB alpha) it was 44.5 µM.
As for `O=C(/C=C/c1nc2cc(F)c(F)cc2[nH]1)c1c(-c2ccc(Cl)cc2)c2cc(Cl)ccc2[nH]c1=O` [compound 51, (E)-6-chloro-4-(4-chlorophenyl)-3-(3-(5,6-difluoro-1H-benzo[d]imidazol-2-yl)acryloyl)quinolin-2(1H)-one], on AKT1 (PKB alpha), the IC50 was above 50 µM.
Same read-out and setting: the figure for `Cc1ccc(-c2c(C(=O)/C=C/c3nc4cc(F)c(F)cc4[nH]3)c(=O)[nH]c3ccc(Cl)cc23)cc1` [compound 50, (E)-6-chloro-3-(3-(5,6-difluoro-1H-benzo[d]imidazol-2-yl)acryloyl)-4-(p-tolyl)quinolin-2(1H)-one] is above 50 µM; for `O=C(/C=C/c1nc2ccccc2[nH]1)c1c(-c2ccccc2)c2ccccc2[nH]c1=O` [compound 43, (E)-3-(3-(1H-benzo[d]imidazol-2-yl)acryloyl)-4-phenylquinolin-2(1H)-one] it is 5.2 µM.
For `O=C(CCc1nc2ccccc2[nH]1)c1c(-c2ccccc2)c2cc(Cl)ccc2[nH]c1=O` [compound 59, 3-(3-(1H-benzo[d]imidazol-2-yl)propanoyl)-6-chloro-4-phenylquinolin-2(1H)-one], the “IKKα in vitro kinase inhibition (in words)” value at CHUK (IKK alpha) is “completely inactive”. Moreover, on IKBKB (IKK beta), the “IKKβ in vitro kinase inhibition (in words)” value is “completely inactive”. In addition, at AKT1 (PKB alpha), the “AKT1 in vitro inhibition (in words)” value is “completely inactive”.
Consider `O=C(/C=C/c1nc2cc(Br)ccc2[nH]1)c1c(-c2ccccc2)c2cc(Cl)ccc2[nH]c1=O` [compound 41, (E)-3-(3-(5-bromo-1H-benzo[d]imidazol-2-yl)acryloyl)-6-chloro-4-phenylquinolin-2(1H)-one], for which the IC50 against AKT1 (PKB alpha) was 14 µM. In other words, the double-digit micromolar range.
Regarding `Cc1ccc2[nH]c(/C=C/C(=O)c3c(-c4ccccc4)c4cc(Cl)ccc4[nH]c3=O)nc2c1` [compound 40, (E)-6-chloro-3-(3-(5-methyl-1H-benzo[d]imidazol-2-yl)acryloyl)-4-phenylquinolin-2(1H)-one], the IC50 at AKT3 (PKB gamma) turned out to be 8.4 µM; at CHUK (IKK alpha), 8.03 µM; on AKT2 (PKB beta), 5 µM; against IKBKB (IKK beta), 9.6 µM; against AKT1 (PKB alpha), 43.3 µM.
With `O=C(/C=C/c1nc2ccccc2[nH]1)c1c(O)nc2ccc(Cl)cc2c1-c1ccccc1` [compound 1, (E)-3-(3-(1H-benzo[d]imidazol-2-yl)acryloyl)-6-chloro-4-phenylquinolin-2(1H)-one], the IC50 came to 10.9 µM against AKT3 (PKB gamma); 3.85 µM against CHUK (IKK alpha); 4.24 µM on AKT2 (PKB beta); 2.3 µM against IKBKB (IKK beta); 6.22 µM on AKT1 (PKB alpha). Besides, the plasma stability entry in data set [1] is reported as “favorable”. The microsomal stability entry in data set [2] is listed as “favorable”.
As to `Cn1c(/C=C/C(=O)c2c(-c3ccccc3)c3cc(Cl)ccc3[nH]c2=O)nc2ccccc21` [compound 39, (E)-6-chloro-3-(3-(1-methyl-1H-benzo[d]imidazol-2-yl)acryloyl)-4-phenylquinolin-2(1H)-one], at AKT1 (PKB alpha), the “AKT1 in vitro inhibition (in words)” value is “inactive” and the IC50 is above 100 µM.
